The record followed here is ChEMBL document CHEMBL4152257, “Discovery of novel β-carboline/acylhydrazone hybrids as potent antitumor agents and overcome drug resistance” (Eur J Med Chem, 2018).

Molecules are shown by their SMILES.

The test system of test [1] is MCF7. As to the kind of experiment: Antiproliferative activity against human MCF7 cells at 1 uM after 48 to 72 hrs by MTT assay relative to control. It counts as functional. A digest of the protocol: (§1)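 Single-concentration screen in the MTT proliferation assay: log-phase cells seeded and allowed to adhere, exposed to compound at 1 µM for 48 h or 72 h, MTT added for 2-3 h, formazan dissolved in DMSO; percent inhibition versus control.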

The test system of test [2] is NCI-H460. As to the kind of experiment: Antiproliferative activity against human H460 cells at 1 uM after 48 to 72 hrs by MTT assay relative to control. It counts as functional. A digest of the protocol: as §1
In general terms: Tetrazolium dyes change colour on reduction, which living cells bring about.

In test [3] the test system is MDA-MB-231. As to the kind of experiment: Antiproliferative activity against human MDA-MB-231 cells at 1 uM after 48 to 72 hrs by MTT assay relative to control. It counts as functional. Summed up: as §1
Test [4] deals with NCI-H460. As to the kind of experiment: Antiproliferative activity against human H460 cells after 48 to 72 hrs by MTT assay. The format is functional, cell-based. A digest of the protocol:
(§2)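 Cells in log phase seeded and allowed to adhere, then exposed to graded compound concentrations for 48 h or 72 h; MTT added for a further 2-3 h, formazan dissolved in DMSO. IC50 taken from dose-response curves; mean ± SD of at least three independent experiments.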

Test [5] has as its system Raji. As to the kind of experiment: Antiproliferative activity against human Raji cells at 1 uM after 48 to 72 hrs by MTT assay relative to control. The format is functional. A digest of the protocol:
as §1

For test [6], the system named is Raji. As to the kind of experiment: Antiproliferative activity against human Raji cells after 48 to 72 hrs by MTT assay. It counts as functional, cell-based. A digest of the protocol: as §2
The subject of test [7] is MCF7. Put plainly: Antiproliferative activity against human MCF7 cells after 48 to 72 hrs by MTT assay. It counts as functional, cell-based. Summed up: as §2
A short description of test [8]: Resistance index, ratio of IC50 for human A549/TR cells to IC50 for human A549 cells. The format is functional.
Test [9] deals with A2780/Taxol. As to the kind of experiment: Antiproliferative activity against human A2780T cells after 48 to 72 hrs by MTT assay. It counts as functional, cell-based. A digest of the protocol: as §2
A short description of test [10]: Resistance index, ratio of IC50 for human A2780T cells to IC50 for human A2780S cells. It counts as functional.
The subject of test [11] is A549/TR. Put plainly: Antiproliferative activity against human A549/TR cells after 48 to 72 hrs by MTT assay. It counts as functional, cell-based. Summed up:
as §2

Test [12] relates to A2780S. Put plainly: Antiproliferative activity against human A2780S cells after 48 to 72 hrs by MTT assay. The format is functional, cell-based. A digest of the protocol: as §2

As usually defined, the inhibition is the change of the read-out against control, counted positive when it falls. As a reminder, the IC50 is the point on the concentration scale where inhibition reaches its midpoint. A higher IC50 goes with weaker potency in that assay. Take `O=C(N/N=C/c1cccc(OCc2ccccc2F)c1)c1cc2c(cn1)[nH]c1ccccc12`: the inhibition at 1 µM in test [1] was 46.2%; in test [2], 43.2%; in test [3], 24.7%; in test [5] it was 54.3%. Further, the IC50 in test [4] amounted to 1.36 µM; in test [6], 2.94 µM; in [7], 6.5 µM.
As for `O=Cc1cccc(OCc2nnc(-c3cc4c(cn3)[nH]c3ccccc34)o2)c1`, the inhibition at 1 µM was found to be 26.8% in test [1], 13.9% in test [2], 9.83% in test [3] and 17.7% in test [5].
As to `O=C(N/N=C/c1cccc(OCc2ccccc2)c1)c1cc2c(cn1)[nH]c1ccccc12`, the inhibition at 1 µM in test [1] is 23.1%; in test [2], 29.7%; in test [3], 25.6%; in [5], 50.2%. Besides, the IC50 was 6.52 µM in [4], 2.62 µM in test [6] and 3.56 µM in test [7].
In the case of `O=C(N/N=C/c1cccc(Oc2ccccc2)c1)c1cc2c(cn1)[nH]c1ccccc12`, the inhibition at 1 µM in test [1] was -18.6%; in test [2], 22.1%; in test [3], 6.76%; in [5], 2.06%.
For the compound `Cc1cccc(COc2cccc(/C=N/NC(=O)c3cc4c(cn3)[nH]c3ccccc34)c2)c1`, the inhibition at 1 µM in [1] is 26.3%; in [2], 27.4%; in [3] it was 22.7%; in test [5] it was 33.2%.
As for `O=C(N/N=C/c1cccc(OCc2ccc([N+](=O)[O-])cc2)c1)c1cc2c(cn1)[nH]c1ccccc12`, the inhibition at 1 µM was 32.8% in test [1], 38.4% in test [2], 20.2% in test [3] and 56.7% in test [5]. Besides, the figures for the IC50 in [4], in test [6] and in test [7] were 1.04 µM, 3.02 µM and 8.3 µM, respectively.
Turning to `O=C(N/N=C/c1ccc(-c2ccccc2)cc1)c1cc2c(cn1)[nH]c1ccccc12`, the inhibition at 1 µM in test [1] stood at 36.6%; in test [2] it was 44.3%; in test [3], 29.3%; in test [5], 62.5%. Besides, the values for the IC50 in test [4], in [6] and in [7] were 3.64 µM, 1.04 µM and 4.56 µM, respectively.
As to `O=C(N/N=C/c1cccc(OCc2ccccc2Cl)c1)c1cc2c(cn1)[nH]c1ccccc12`, the inhibition at 1 µM in [1] was 36.2%; in test [2], 45.4%; in test [3] it was 28.6%; in test [5], 56.3%. Besides, the IC50 in [4] is 1.27 µM; in test [6], 3.02 µM; in test [7], 2.32 µM.
Turning to `C/C(=N\NC(=O)c1cccc(S(=O)(=O)N2CCOCC2)c1)c1cc(Cl)ccc1O`, the inhibition at 1 µM in [1] was determined as 59.3%; in test [2], 43.2%; in test [3], 41.3%; in test [5], 51.7%. Moreover, the IC50 in test [4] was 0.47 µM; in test [6], 0.98 µM; in [7] it was 0.62 µM.
For `N#Cc1ccccc1COc1cccc(/C=N/NC(=O)c2cc3c(cn2)[nH]c2ccccc23)c1`, the inhibition at 1 µM in test [1] was 15.1%; in test [2], 15.5%; in test [3], 20.7%; in test [5], 37.4%.
Turning to `N#Cc1cccc(COc2cccc(/C=N/NC(=O)c3cc4c(cn3)[nH]c3ccccc34)c2)c1`, the inhibition at 1 µM in [1] was 17.9%; in test [2], 12.8%; in test [3] it was 21.9%; in test [5] it was 24.1%.
Taken in the same sequence, the figures for `O=C(N/N=C/c1cccc(O)c1)c1cc2c(cn1)[nH]c1ccccc12` were -13.8%, 5.08%, 8.13% and 9.69%.
Consider `O=C(N/N=C/c1cccc(OCc2ccc(F)cc2)c1)c1cc2c(cn1)[nH]c1ccccc12`, for which the inhibition at 1 µM in test [1] is 23.6%; in [2] it was 29.7%; in test [3], 27.2%; in test [5], 48%.
Taken in the same sequence, the figures for `O=C(N/N=C/c1cccc(OCc2cccc(Cl)c2)c1)c1cc2c(cn1)[nH]c1ccccc12` were 22.4%, 31.9%, 15.6% and 48.2%.
For the compound `COc1ccc(/C=N/NC(=O)c2cc3c(cn2)[nH]c2ccccc23)cc1OCc1ccccc1`, the inhibition at 1 µM in test [1] was -6.31%; in test [2], 20.7%; in test [3], 22.2%; in test [5] it was 25.8%.
Regarding `O=C(N/N=C/c1c[nH]c2ccccc12)c1cc2c(cn1)[nH]c1ccccc12`, the inhibition at 1 µM turned out to be 6.31% in test [1], 16.2% in [2], 7.1% in test [3] and 8.66% in test [5].
Taken in the same sequence, the figures for `c1ccc(OCc2nnc(-c3cc4c(cn3)[nH]c3ccccc34)o2)cc1` were -5.47%, 4.84%, 7.42% and 1.69%.
Taken in the same sequence, the figures for `CN(Cc1ccccc1)Cc1nnc(-c2cc3c(cn2)[nH]c2ccccc23)o1` were -1.84%, 3.74%, -3.26% and 16.3%.
For `O=Cc1ccc(OCc2nnc(-c3cc4c(cn3)[nH]c3ccccc34)o2)cc1`, in that order: -2.52%, 6.63%, 2.98% and 9.17%.
As for `Cc1ccccc1COc1cccc(/C=N/NC(=O)c2cc3c(cn2)[nH]c2ccccc23)c1`, the inhibition at 1 µM is 18.2% in test [1], 29.4% in test [2], 24.8% in test [3] and 36% in [5].
Taken in the same sequence, the figures for `O=C(N/N=C/c1cccc(OCc2cccc(F)c2)c1)c1cc2c(cn1)[nH]c1ccccc12` were 17.1%, 21.7%, 16.5% and 40.4%.
Regarding `O=C(N/N=C/c1cccc(OCc2ccc(C(F)(F)F)cc2)c1)c1cc2c(cn1)[nH]c1ccccc12`, the inhibition at 1 µM in test [1] stood at 38.4%; in test [2], 23.4%; in test [3] it was 24.4%; in [5], 51.2%. For the same compound, the IC50 was found to be 7.49 µM in test [4], 2.04 µM in test [6] and 6.6 µM in [7].
For the compound `Cc1ccc(COc2cccc(/C=N/NC(=O)c3cc4c(cn3)[nH]c3ccccc34)c2)cc1`, the inhibition at 1 µM amounted to 53.5% in [1], 29.2% in [2], 28.7% in test [3] and 45% in test [5]. Further, the results for the IC50 in test [4], in [6] and in [7] were 2.18 µM, 4.06 µM and 5.24 µM, respectively.
Consider `O=C(N/N=C/c1ccc2ccccc2c1)c1cc2c(cn1)[nH]c1ccccc12`, for which the inhibition at 1 µM turned out to be 35.7% in test [1], 40.7% in test [2], 21.8% in test [3] and 51.8% in test [5]. Further, the figures for the IC50 in [4], in test [6] and in [7] were 5.71 µM, 2.04 µM and 14.9 µM, respectively.
For the compound `COC(=O)c1ccc(COc2cccc(/C=N/NC(=O)c3cc4c(cn3)[nH]c3ccccc34)c2)cc1`, the inhibition at 1 µM in [1] is 56.4%; in test [2], 25.9%; in test [3], 31.8%; in test [5] it was 63.8%. Also, the IC50 in [4] worked out at 1.17 µM; in test [6] it was 3.88 µM; in test [7] it was 1.64 µM.
As for `COc1ccc(COc2cccc(/C=N/NC(=O)c3cc4c(cn3)[nH]c3ccccc34)c2)cc1`, the inhibition at 1 µM in test [1] came to 37%; in test [2], 38.6%; in [3], 23.6%; in [5], 52%. In addition, the half-maximal inhibitory concentration (IC50) in test [4] was 2.84 µM; in test [6] it was 2.34 µM; in test [7], 9.37 µM.
Turning to `O=C(N/N=C/c1cccc(OCc2ccc(Cl)cc2)c1)c1cc2c(cn1)[nH]c1ccccc12`, the inhibition at 1 µM in [1] stood at 24.3%; in test [2], 40.4%; in test [3] it was 30.7%; in test [5], 56.7%. Moreover, the IC50 in [4] worked out at 5.02 µM; in test [6], 5.02 µM; in [7] it was 8.62 µM.
In the case of `COc1cc2c(c(OC)c1OC)-c1ccc(OC)c(=O)cc1[C@@H](NC(C)=O)CC2` [COLCHICINE], the “Ratio IC50” value in test [8] turned out to be 60.41; in test [10], 1630.02. Besides, the IC50 in [9] came to 35.6 µM; in [11] it was 0.167 µM; in [12] it was 0.0219 µM.
As to `O=C(N/N=C/c1cccc(OCc2ccc(Br)cc2)c1)c1cc2c(cn1)[nH]c1ccccc12`, the inhibition at 1 µM is 50.4% in test [1], 52.8% in [2], 31.8% in test [3] and 58.7% in test [5]. Besides, the values for the IC50 in test [4], in test [6] and in [7] were 2.42 µM, 6.74 µM and 7.22 µM, respectively.
